Data published in ChEMBL document CHEMBL4406810, “Modifications on the Amino-3,5-dicyanopyridine Core To Obtain Multifaceted Adenosine Receptor Ligands with Antineuropathic Activity” (J Med Chem, 2019).
Active and inactive are the calls of the source. The calls are words filed in the database; no cut-off is given here.

Experiments:
Adenosine receptor A2b = biological target: T1, Adenosine receptor A2b (Homo sapiens, UniProt P29275); assay: Agonist activity at human A2B expressed in CHO cells assessed as stimulation of cAMP production by alphascreen assay; format: functional, cell-based
T1 sequence (P29275 whole entry): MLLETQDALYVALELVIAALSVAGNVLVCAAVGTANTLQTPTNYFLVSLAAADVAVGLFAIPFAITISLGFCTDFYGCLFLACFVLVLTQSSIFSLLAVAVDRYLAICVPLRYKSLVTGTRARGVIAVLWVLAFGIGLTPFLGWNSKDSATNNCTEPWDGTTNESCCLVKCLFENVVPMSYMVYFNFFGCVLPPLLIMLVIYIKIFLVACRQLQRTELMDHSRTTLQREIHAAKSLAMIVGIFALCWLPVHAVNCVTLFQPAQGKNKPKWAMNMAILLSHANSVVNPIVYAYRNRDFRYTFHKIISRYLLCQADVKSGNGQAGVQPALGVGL
Summary of the method: (§1)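 Compounds tested alone at final 1 nM to 1 µM. cAMP measured by AlphaScreen. Efficacy taken at 1 µM relative to NECA 1 µM (=100%). Four independent experiments in triplicate.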

[1] = biological target: T2, Adenosine receptor A3 (Homo sapiens) (UniProt P0DMS8); assay: Displacement of [125I]ABMECA from human A3R expressed in CHO cell membranes at 1 uM measured after 120 mins by scintillation counting method relative to control
T2 sequence (whole entry): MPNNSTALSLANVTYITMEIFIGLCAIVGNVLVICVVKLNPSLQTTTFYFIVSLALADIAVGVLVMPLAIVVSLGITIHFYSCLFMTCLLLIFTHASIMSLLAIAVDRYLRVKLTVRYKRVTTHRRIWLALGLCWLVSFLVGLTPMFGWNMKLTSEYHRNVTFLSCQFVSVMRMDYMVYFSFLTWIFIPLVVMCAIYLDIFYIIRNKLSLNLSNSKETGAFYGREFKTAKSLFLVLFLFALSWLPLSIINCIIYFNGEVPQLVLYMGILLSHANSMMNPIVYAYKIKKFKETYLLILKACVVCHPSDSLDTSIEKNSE
Summary of the method: (§2)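 Nonspecific binding with 1 µM AB-MECA. GF/B filtration and counting. Ki via Cheng–Prusoff. Percent inhibition at 1 µM. Four experiments in triplicate.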

[2] = biological target: T3, Adenosine receptor A1 (Homo sapiens) (UniProt P30542); assay: Displacement of [3H]DPCPX from human A1AR expressed in CHO cell membranes at 1 uM measured after 90 mins by scintillation counting method relative to control
T3 sequence (whole entry): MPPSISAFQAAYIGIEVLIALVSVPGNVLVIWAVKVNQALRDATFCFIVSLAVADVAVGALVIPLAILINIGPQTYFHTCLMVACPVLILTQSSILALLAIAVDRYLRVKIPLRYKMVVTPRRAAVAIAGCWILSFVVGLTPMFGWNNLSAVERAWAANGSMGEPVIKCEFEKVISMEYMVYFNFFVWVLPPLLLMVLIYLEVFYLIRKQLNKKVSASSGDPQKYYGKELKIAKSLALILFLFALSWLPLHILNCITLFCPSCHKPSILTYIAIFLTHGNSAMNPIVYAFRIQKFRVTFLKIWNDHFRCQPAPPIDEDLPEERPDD
Summary of the method: (§3)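 Nonspecific binding with 1 µM DPCPX. GF/B filtration and scintillation counting. Ki by Cheng–Prusoff. Inhibition % at 1 µM. Four experiments in triplicate.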

[3] = biological target: T4, Adenosine receptor A2b (Homo sapiens) (UniProt P29275); assay: Antagonist activity at human A2BR expressed in CHO cells assessed as inhibition of NECA-stimulated cAMP production at 1 uM by alphascreen assay relative to control; format: functional, cell-based
T4 sequence (whole entry): T1 sequence (P29275 whole entry)
Summary of the method: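 Compounds added at 1 nM to 1 µM final, with percent inhibition read at 1 µM. AlphaScreen cAMP read-out. IC50 by sigmoid non-linear regression. Four independent experiments in triplicate.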

Adenosine receptor A2a [4] = biological target: T5, Adenosine receptor A2a (Homo sapiens, UniProt P29274); assay: Displacement of [3H]ZM241385 from human A2AR expressed in CHO cell membranes at 1 uM measured after 60 mins by scintillation counting method relative to control
Summary of the method: (§4)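 Nonspecific binding defined with 1 µM ZM241385. Filtered on GF/B, scintillation counted. Ki by Cheng–Prusoff. Percent inhibition at 1 µM. Four experiments in triplicate.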

[5] = biological target: T4, Adenosine receptor A2b (Homo sapiens); assay: Agonist activity at human A2B expressed in CHO cells assessed as stimulation of cAMP production at 1 uM by alphascreen assay relative to NECA; format: functional, cell-based; summary of the method: as §1
CHO = assay: Effect on cAMP level in wild-type CHO cells at 0.001 to 1 uM by alphascreen assay; format: functional, cell-based; settings: Cricetulus griseus
Summary of the method: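 Compounds at 1 nM to 1 µM final concentrations. cAMP quantified with AlphaScreen kit. Four independent experiments, each in triplicate.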

Adenosine receptor A1 [6] = biological target: T6, Adenosine receptor A1 (Homo sapiens, UniProt P30542); assay: Displacement of [3H]DPCPX from human A1AR expressed in CHO cell membranes measured after 90 mins by scintillation counting method; summary of the method: as §3
T6 sequence (P30542 whole entry): T3 sequence (whole entry)

Adenosine receptor A1 [7] = biological target: T6, Adenosine receptor A1; assay: Inverse agonist activity at human A1AR expressed in CHO cells assessed as increase in forskolin-stimulated cAMP production by alphascreen assay; format: functional, cell-based
Summary of the method: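 Compounds at 1 nM to 1 µM. cAMP rise measured by AlphaScreen. EC50 from sigmoid fit. Four independent experiments in triplicate.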

[8] = biological target: T3, Adenosine receptor A1 (Homo sapiens); assay: Inverse agonist activity at human A1AR expressed in CHO cells assessed as increase in forskolin-stimulated cAMP production by alphascreen assay relative to DPCPX; format: functional, cell-based
Summary of the method: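 Compounds at 1 nM to 1 µM. cAMP rise measured by AlphaScreen. EC50 from sigmoid fit. […] Four independent experiments in triplicate.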

Adenosine receptor A3 = biological target: T7, Adenosine receptor A3 (Homo sapiens, UniProt P0DMS8); assay: Displacement of [125I]ABMECA from human A3R expressed in CHO cell membranes measured after 120 mins by scintillation counting method; summary of the method: as §2
T7 sequence (P0DMS8 whole entry): T2 sequence (whole entry)

Adenosine receptor A2a [9] = biological target: T5, Adenosine receptor A2a; assay: Displacement of [3H]ZM241385 from human A2AR expressed in CHO cell membranes measured after 60 mins by scintillation counting method; summary of the method: as §4
Adenosine receptor A2a [10] = biological target: T5, Adenosine receptor A2a; assay: Antagonist activity at human A2AR expressed in CHO cells assessed as inhibition of CGS21680-stimulated cAMP production by alphascreen assay; format: functional, cell-based

T5 sequence (P29274 whole entry): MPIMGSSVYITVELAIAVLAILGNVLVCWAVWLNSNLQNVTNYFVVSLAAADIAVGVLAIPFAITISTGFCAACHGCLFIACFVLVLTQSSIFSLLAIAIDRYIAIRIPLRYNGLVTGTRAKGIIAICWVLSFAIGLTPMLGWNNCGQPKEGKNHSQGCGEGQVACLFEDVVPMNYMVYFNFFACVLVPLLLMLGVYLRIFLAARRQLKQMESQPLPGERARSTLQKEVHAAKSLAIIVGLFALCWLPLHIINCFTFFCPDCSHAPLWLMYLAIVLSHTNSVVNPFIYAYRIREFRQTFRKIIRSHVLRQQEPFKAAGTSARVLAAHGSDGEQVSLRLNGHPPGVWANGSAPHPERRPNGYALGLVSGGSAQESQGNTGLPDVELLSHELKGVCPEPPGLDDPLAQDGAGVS

Row | SMILES | EC50 (Adenosine receptor A2b) [nM] | inhibition [1] [%] | inhibition [2] [%] | inhibition [3] [%] | inhibition (Adenosine receptor A2a [4]) [%] | Efficacy [5] [%] | Activity (CHO) | Ki (Adenosine receptor A1 [6]) [nM] | EC50 (Adenosine receptor A1 [7]) [nM] | Emax [8] [%] | Ki (Adenosine receptor A3) [nM] | Ki (Adenosine receptor A2a [9]) [nM] | IC50 (Adenosine receptor A2a [10]) [nM]
1 | N#Cc1c(N)nc(NCCO)c(C#N)c1-c1ccco1 | > 1000 | 17 | 20 | 6 | 18 | 1 | inactive |  |  |  |  |  | 
2 | N#Cc1c(N)nc(SCCO)c(C#N)c1-c1ccco1 | > 1000 | 29 |  | 33 | 27 | 7 | inactive | 57 | 128 | 83 |  |  | 
3 | COC(=O)c1ccc(CSc2nc(N)c(C#N)c(-c3ccco3)c2C#N)o1 | > 1000 | 11 |  |  | 1 | 7 | inactive | 82 | 185 | 24 |  |  | 
4 | N#Cc1c(NC2CCCC2)nc(SCCO)c(C#N)c1-c1ccco1 | > 1000 |  |  |  | 8 | 1 | inactive | 742 |  |  | 780 |  | 
5 | N#CCSc1nc(N)c(C#N)c(-c2ccco2)c1C#N | > 1000 |  |  |  |  | 1 | inactive | 93 |  |  | 582 | 887 | 
6 | N#Cc1c(N)nc(SCCO)c(C#N)c1-c1ccoc1 | 852 | 34 |  | 38 | 19 | 32 | inactive | 19 | 58 | 39 |  |  | 
7 | N#Cc1c(N)nc(SCC(N)=O)c(C#N)c1-c1ccco1 | > 1000 |  |  |  | 21 | 17 | inactive | 175 |  |  | 177 |  | 
8 | N#Cc1c(N)nc(SCCO)c(C#N)c1-c1cccnc1 | > 1000 | 22 |  |  | 7 | 18 | inactive | 35 | 94 | 75 |  |  | 
9 | N#Cc1c(Nc2ccc(I)cc2)nc(SCCO)c(C#N)c1-c1ccco1 | > 1000 | 8 | 10 |  | 1 | 1 | inactive |  |  |  |  |  | 
10 | N#Cc1c(N)nc(SCCO)c(C#N)c1-c1cccs1 | 885 |  |  |  | 1 | 69 | inactive | 52 | 107 | 74 | 554 |  | 
11 | CC(=O)Nc1nc(SCCO)c(C#N)c(-c2ccco2)c1C#N | > 1000 |  |  |  | 11 | 3 | inactive | 243 |  |  | 211 |  | 
12 | COC(=O)c1cccc(CSc2nc(N)c(C#N)c(-c3cccs3)c2C#N)c1 | 982 | 15 |  |  |  | 62 | inactive | 2.72 | 3.85 | 56 |  | 693 | 
13 | COC(=O)c1cccc(CSc2nc(N)c(C#N)c(-c3cccnc3)c2C#N)c1 | > 1000 | 8 |  |  |  | 15 | inactive | 1.18 | 6.26 | 72 |  | 636 | 
14 | N#Cc1c(N)nc(SCc2ccccn2)c(C#N)c1-c1ccco1 | > 1000 |  |  |  |  | 9 | inactive | 2.71 | 3.41 | 30 | 134 | 108 | 
15 | COC(=O)CSc1nc(N)c(C#N)c(-c2ccco2)c1C#N | > 1000 | 25 |  |  | 17 | 4 | inactive | 108 |  |  |  |  | 
16 | COC(=O)c1cccc(CSc2nc(N)c(C#N)c(-c3ccoc3)c2C#N)c1 | > 1000 | 1 |  |  |  | 7 | inactive | 2.11 | 4.35 | 51 |  | 96 | 
17 | N#Cc1cccc(CSc2nc(N)c(C#N)c(-c3ccco3)c2C#N)c1 | > 1000 |  |  |  |  | 7 | inactive | 1.02 | 4.82 | 100 | 668 | 93 | 
18 | N#Cc1c(N)nc(SCc2cccnc2)c(C#N)c1-c1ccco1 | > 1000 |  |  |  |  | 1 | inactive | 1.42 | 2.73 | 47 | 948 | 24 | 83
19 | CCCn1c(=O)c2[nH]c(C3CCCC3)nc2n(CCC)c1=O |  |  |  |  |  | 1 |  |  |  |  |  |  | 
20 | N#Cc1c(N)nc(SCC(=O)OCc2ccccc2)c(C#N)c1-c1ccco1 | > 1000 | 1 |  |  | 8 | 10 | inactive | 86 | 192 | 53 |  |  | 
21 | N#Cc1c(N)nc(NCCO)c(C#N)c1-c1cccs1 | > 1000 | 29 |  | 4 | 33 | 1 | inactive | 324 |  |  |  |  | 
22 | N#Cc1c(N)nc(NCCO)c(C#N)c1-c1cccnc1 | > 1000 | 8 | 1 |  | 1 | 1 | inactive |  |  |  |  |  | 
23 | N#Cc1c(N)nc(OCCO)c(C#N)c1-c1ccco1 | > 1000 | 3 |  |  | 25 | 11 | inactive | 632 |  |  |  |  | 
24 | N#Cc1c(N)nc(SCC(=O)c2ccccc2)c(C#N)c1-c1ccco1 | > 1000 | 26 |  |  |  | 1 | inactive | 23 | 57 | 29 |  | 224 | 
25 | N#Cc1c(N)nc(SCc2ccncc2)c(C#N)c1-c1ccco1 | > 1000 |  |  | 40 |  | 14 | inactive | 40 |  |  | 678 | 114 | 
26 | N#Cc1c(N)nc(SCCO)c(C#N)c1-c1ccsc1 | > 1000 | 33 |  |  | 9 | 8 | inactive | 60 | 142 | 62 |  |  | 
